For 19 compounds, IC50 and Activity results are on record in ChEMBL document CHEMBL1138439, “Synthesis and structure-activity relationship of novel diarylpyrazole imide analogues as CB1 cannabinoid receptor ligands” (Bioorg Med Chem, 2009).

Bounds are passed on as bounds.

The target in one assay is Cannabinoid receptor 1 (Rattus norvegicus, UniProt P20272). The experiment in a line: Displacement of [3H]CP-55940 from CB1R in Sprague-Dawley rat cerebellar membrane. Also noted: species or system Cerebellum.
Cannabinoid receptor 1, sequence (P20272 whole entry): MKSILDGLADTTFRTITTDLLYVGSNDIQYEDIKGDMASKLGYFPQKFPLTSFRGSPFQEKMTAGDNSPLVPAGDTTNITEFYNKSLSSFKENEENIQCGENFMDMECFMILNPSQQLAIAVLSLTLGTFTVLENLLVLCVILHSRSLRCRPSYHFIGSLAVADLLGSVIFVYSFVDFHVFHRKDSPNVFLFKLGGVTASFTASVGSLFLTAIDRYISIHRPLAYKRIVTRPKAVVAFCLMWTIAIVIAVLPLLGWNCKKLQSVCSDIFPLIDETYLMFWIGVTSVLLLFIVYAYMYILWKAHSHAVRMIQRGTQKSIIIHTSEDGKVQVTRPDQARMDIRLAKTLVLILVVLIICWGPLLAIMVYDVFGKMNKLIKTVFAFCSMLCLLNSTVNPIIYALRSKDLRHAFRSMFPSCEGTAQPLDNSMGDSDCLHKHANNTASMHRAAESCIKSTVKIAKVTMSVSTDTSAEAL
Conditions: not given
`Cc1c(C(=O)NC(=O)NCC2CCCCC2)nn(-c2ccc(Cl)cc2Cl)c1-c1ccc(Cl)cc1`: the IC50 entry is “ND(Insoluble)”.

Take `Cc1c(C(=O)NC(=O)NC(C)(C)C)nn(-c2ccc(Cl)cc2Cl)c1-c1ccc(Cl)cc1`: the IC50 entry was “ND(Insoluble)”.

Staying with this assay, now noted: read-out: IC50.
Take `Cc1c(C(=O)NS(=O)(=O)Cc2ccccc2)nn(-c2ccc(Cl)cc2Cl)c1-c1ccc(Cl)cc1`: the IC50 is greater than 10000 nM.

On to `CCCC(CCC)C(=O)N(C)C(=O)c1nn(-c2ccc(Cl)cc2Cl)c(-c2ccc(Cl)cc2)c1C`, for which the IC50 is 247 nM.

Turning to `Cc1c(C(=O)NS(=O)(=O)c2ccccc2)nn(-c2ccc(Cl)cc2Cl)c1-c1ccc(Cl)cc1`, the IC50 was found to be 3640 nM.

For `Cc1c(C(=O)N(C)C(=O)C2CCCCC2)nn(-c2ccc(Cl)cc2Cl)c1-c1ccc(Cl)cc1`, the IC50 worked out at 167 nM.

`Cc1c(C(=O)NS(=O)(=O)c2ccc(F)cc2)nn(-c2ccc(Cl)cc2Cl)c1-c1ccc(Cl)cc1`: the IC50 came to 1200 nM.

`Cc1c(C(=O)NS(=O)(=O)c2ccc(Cl)cc2)nn(-c2ccc(Cl)cc2Cl)c1-c1ccc(Cl)cc1`: the IC50 was greater than 10000 nM.

On to `Cc1c(C(=O)N(C)C(=O)C(C)(C)C)nn(-c2ccc(Cl)cc2Cl)c1-c1ccc(Cl)cc1`, for which the IC50 was 220 nM.

In the case of `Cc1c(C(=O)NS(=O)(=O)C(C)C)nn(-c2ccc(Cl)cc2Cl)c1-c1ccc(Cl)cc1`, the IC50 is greater than 10000 nM.

On to `CCCCS(=O)(=O)NC(=O)c1nn(-c2ccc(Cl)cc2Cl)c(-c2ccc(Cl)cc2)c1C`, for which the half-inhibitory concentration (IC50) was greater than 10000 nM.

As for `Cc1c(C(=O)NS(=O)(=O)c2cccc(Cl)c2)nn(-c2ccc(Cl)cc2Cl)c1-c1ccc(Cl)cc1`, the IC50 amounted to 1200 nM.

Take `CCC(C)(C)C(=O)N(C)C(=O)c1nn(-c2ccc(Cl)cc2Cl)c(-c2ccc(Cl)cc2)c1C`: the IC50 turned out to be 227 nM.

In the case of `Cc1c(C(=O)NS(=O)(=O)c2cccc(F)c2)nn(-c2ccc(Cl)cc2Cl)c1-c1ccc(Cl)cc1`, the IC50 is greater than 10000 nM.

`CCCS(=O)(=O)NC(=O)c1nn(-c2ccc(Cl)cc2Cl)c(-c2ccc(Cl)cc2)c1C`: the IC50 is greater than 10000 nM.

In the case of `CCC(CC)C(=O)N(C)C(=O)c1nn(-c2ccc(Cl)cc2Cl)c(-c2ccc(Cl)cc2)c1C`, the IC50 is 265 nM.

On to `Cc1ccc(S(=O)(=O)NC(=O)c2nn(-c3ccc(Cl)cc3Cl)c(-c3ccc(Cl)cc3)c2C)cc1`, for which the IC50 was greater than 10000 nM.

The test system of a further assay is Mus musculus. Description: Reduction in body weight of diet induced obese C57BL/6J mouse at 10 mL/kg, po for 14 days. Format: functional. Further details: scale not given: the % may be the effect or the level left.
Conditions: not given
In a few lines: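 Body weight change (g) from start was tracked daily over days 0–14 and compared with a vehicle-treated control group.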
Compound `Cc1c(C(=O)NN2CCCCC2)nn(-c2ccc(Cl)cc2Cl)c1-c1ccc(Cl)cc1` [RIMONABANT] came in with an Activity of 11.5%.

With `Cc1c(C(=O)NC(=O)C(C)(C)C)nn(-c2ccc(Cl)cc2Cl)c1-c1ccc(Cl)cc1`, the Activity came out at 2.2%.

Broadly, the IC50 is the concentration at which inhibition is half-maximal.
